This note sets out measurements from ChEMBL document CHEMBL1158681, “Flavones and sesquiterpene lactones from Achillea atrata subsp. multifida: antimicrobial activity” (1999).

For one experiment, the system named is Escherichia coli. The experiment in a line: Antimicrobial activity against Escherichia coli ATCC 25922 after 24 hrs by agar well diffusion method. It counts as functional. A digest of the protocol: (§1)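 Agar well diffusion: stationary-phase culture suspended in saline at approx. 10^5 cfu/mL, 200 µL spread on Mueller-Hinton agar (bacteria) or Sabouraud agar (yeast, fungi). Test samples at 50 µg/50 µL added to wells. Incubated 24 h (bacteria, yeast) or 48 h (fungi). Read-out is inhibition zone diameter.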
(In general: Agar diffusion results depend on both activity and mobility in agar.)

For experiment [1], the system named is Candida albicans. The experiment in a line: Antimicrobial activity against Candida albicans ATCC 24433 after 24 hrs by agar well diffusion method. Format: functional. Summed up:
as §1

A further experiment has as its system Aspergillus niger. The experiment in a line: Antimicrobial activity against Aspergillus niger after 48 hrs by agar well diffusion method. It counts as functional, organism-based. Summed up: as §1
A further experiment has as its system Bacillus subtilis. Description: Antimicrobial activity against Bacillus subtilis IP 5832 after 24 hrs by agar well diffusion method. It counts as functional. A digest of the protocol:
as §1

The next experiment has as its system Staphylococcus aureus. The experiment in a line: Antimicrobial activity against Staphylococcus aureus ATCC 25923 after 24 hrs by agar well diffusion method. Format: functional, organism-based. A digest of the protocol:
as §1

For experiment [2], the system named is Candida albicans. The experiment in a line: Antimicrobial activity against Candida albicans ATCC 24433 after 24 hrs using sabouraud liquid medium. It counts as functional. A digest of the protocol: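 Broth MIC in duplicate in Sabouraud liquid medium. Samples made up at 1 mg/mL in DMSO, then serially diluted over 100-0.1 µg/mL. Inoculum is stationary-phase culture at 10^5 cfu/mL. Incubated 37 °C for 24 h. MIC taken as the lowest concentration preventing any visible growth.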

Converted amounts (≈) assume the structure as drawn. The source made the active and inactive calls. No cut-off for these calls is given here.

Regarding `O=c1cc(-c2ccc(O)cc2)oc2cc(O)cc(O)c12` [APIGENIN], the “inhibition zone (IZ)” value came to 6 mm in the experiment with Escherichia coli, 10 mm in the experiment with Candida albicans [1] and 6 mm with Bacillus subtilis. In addition, the result with Aspergillus niger and in the experiment on Staphylococcus aureus was inactive. For the same molecule, the MIC – broadly, the lowest concentration found to suppress growth – against Candida albicans [2] (ATCC 24433, 24 h) stood at 3 µg/mL (≈ 11.1 µM).
With `O=c1cc(-c2ccc(O)cc2)oc2cc(O[C@@H]3O[C@H](CO)[C@@H](O)[C@H](O)[C@H]3O)cc(O)c12` [APIGETRIN], the result in the experiment on Aspergillus niger and with Staphylococcus aureus was inactive. Besides, the “inhibition zone (IZ)” value in the experiment with Bacillus subtilis is on record as 6 mm.
In the case of `COc1ccc(-c2oc3cc(O)c(OC)c(O)c3c(=O)c2OC)cc1O` [CENTAUREIDIN], the inhibition zone (IZ) in the experiment with Candida albicans [1] amounted to 11 mm; in the experiment on Bacillus subtilis it was 6 mm. The outcome with Aspergillus niger and with Staphylococcus aureus was inactive. In the experiment on Candida albicans [2] (ATCC 24433, 24 h), this molecule showed an MIC of 3 µg/mL (≈ 8.33 µM).
For `COc1ccc(-c2oc3cc(O)c(OC)c(O)c3c(=O)c2OC)cc1` [SANTIN], the results for the “inhibition zone (IZ)” value in the experiment with Escherichia coli, with Candida albicans [1] and with Bacillus subtilis were 6 mm, 8 mm and 6 mm, respectively. For the same molecule, the outcome with Aspergillus niger and in the experiment with Staphylococcus aureus was inactive. In the experiment on Candida albicans [2] (ATCC 24433, 24 h), this molecule returned an MIC of 3 µg/mL (≈ 8.71 µM).
NYSTATIN came in with an MIC against Candida albicans [2] of 3.12 µg/mL.
